pIC50: −log10 of the molar value.
Assays:
[1] = Ratio of plasma concentration in rat after 24 hrs to IC50 for wild type HIV1 3B infected in human MT4 cells in presence of human serum albumin; type: ADME, cell-based; conditions: mt4, 24 h
[2] = Half life in rat at 1 mg/kg, iv and 5 mg/kg, po; type: ADME, organism-based; conditions: in vivo
[3] = (§1) Volume of distribution at steady state in rat at 1 mg/kg, iv and 5 mg/kg, po; type: ADME, organism-based; conditions: in vivo, read-out: Vdss
[4] = system: Human immunodeficiency virus 1; experiment: Selectivity ratio of IC50 for RAL-resistant HIV1 harboring integrase Y143R mutant to IC50 for wild type HIV1 3B; type: functional
[5] = system: Human immunodeficiency virus 1; experiment: Selectivity ratio of IC50 for RAL-resistant HIV1 harboring integrase N155H mutant to IC50 for wild type HIV1 3B; type: functional
[6] = system: Human immunodeficiency virus 1; experiment: Selectivity ratio of IC50 for wild type HIV1 3B infected in human MT4 cells in presence of human serum albumin to IC50 for wild type HIV1 3B infected in human MT4 cells; type: functional
[7] = system: Human immunodeficiency virus 1; experiment: Selectivity ratio of IC50 for RAL-resistant HIV1 harboring integrase Q148K mutant to IC50 for wild type HIV1 3B; type: functional
[8] = system: Human immunodeficiency virus 1; experiment: Antiviral activity against wild type HIV1 3B infected in human MT4 cells assessed as cell viability by MTT assay in presence of human serum albumin; type: functional, organism-based; conditions: Human immunodeficiency virus 1, 3B
Summary of the method: (§2)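 HIV-1 replication in MT-4 cells read by MTT. Values are mean ± s.d. of three independent experiments. The protein-adjusted value is derived from the MT-4/MTT IC50 and the shift seen with human serum albumin. Detailed conditions are those of the earlier paper in the series.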

[9] = Cytotoxicity against human MT4 cells assessed as growth inhibition after 4 days by MTT assay; type: cell-based
Summary of the method: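 MT-4 cells; values given as mean ± s.d. of three independent experiments.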

[10] = system: Human immunodeficiency virus 1; experiment: Antiviral activity against wild type HIV1 3B infected in human MT4 cells assessed as cell viability by MTT assay; type: functional, organism-based; conditions: Human immunodeficiency virus 1, 3B; summary of the method: as §2
[11] = Oral bioavailability in rat at 5 mg/kg; type: ADME, organism-based; conditions: in vivo
[12] = Total clearance in rat at 1 mg/kg, iv and 5 mg/kg, po; type: ADME, organism-based; conditions: in vivo
Rattus norvegicus = experiment: as §1; type: ADME, organism-based; conditions: in vivo

## COC(=O)c1[nH]cc(C(=O)NCc2ccc(F)cc2)c(=O)c1O
[1]
  Ratio: 3.4
[2]
  half-life: 4.7 h
[3]
  Vd: 0.2 L/kg
[4]
  Ratio IC50: 1.5
[5]
  Ratio IC50: 21
[6]
  Ratio IC50: 12
[7]
  Ratio IC50: 200

## CN(C)C(=O)CN1CCn2cc(C(=O)NCc3ccc(F)cc3)c(=O)c(O)c2C1=O
[6]
  Ratio IC50: 2.4
[8]
  pIC50: 7.21
[9]
  CC50 at 96 h: > 200000 nM
[10]
  pIC50: 7.59

## CC(C)OCCn1ccn2cc(C(=O)NCc3ccc(F)cc3)c(=O)c(O)c2c1=O
[6]
  Ratio IC50: 4.4
[8]
  pIC50: 7.72
[7]
  Ratio IC50: 39
[9]
  CC50 at 96 h: 49000 nM
[10]
  pIC50: 8.37

## CC(C)OCCN1CCn2cc(C(=O)NCc3ccc(F)cc3)c(=O)c(O)c2C1=O
[6]
  Ratio IC50: 3.1
[8]
  pIC50: 7.89
[7]
  Ratio IC50: 9.9
[9]
  CC50 at 96 h: 30000 nM
[10]
  pIC50: 8.38

## O=C(NCc1ccc(F)cc1)c1cn2ccn(CCOc3ccccc3)c(=O)c2c(O)c1=O
[6]
  Ratio IC50: 11
[8]
  pIC50: 7.32
[7]
  Ratio IC50: >250
[9]
  CC50 at 96 h: 2400 nM
[10]
  pIC50: 8.36

## O=C(NCc1ccc(F)cc1)c1cn2c(c(O)c1=O)C(=O)N(CCOc1ccccc1)CC2
[6]
  Ratio IC50: 9.5
[8]
  pIC50: 7.19
[7]
  Ratio IC50: 17
[9]
  CC50 at 96 h: 10000 nM
[10]
  pIC50: 8.17

## O=C(NCc1ccc(F)cc1)c1cn2ccn(C3CCCCC3)c(=O)c2c(O)c1=O
[6]
  Ratio IC50: 13
[8]
  pIC50: 6.81
[7]
  Ratio IC50: >250
[9]
  CC50 at 96 h: > 200000 nM
[10]
  pIC50: 7.92

## O=C(NCc1ccc(F)cc1)c1cn2c(c(O)c1=O)C(=O)N(C1CCCCC1)CC2
[6]
  Ratio IC50: 4.4
[8]
  pIC50: 7.54
[7]
  Ratio IC50: >250
[9]
  CC50 at 96 h: > 240000 nM
[10]
  pIC50: 8.19

## COCCN1C(=O)c2c(O)c(=O)c(C(=O)NCc3ccc(F)cc3)cn2CC1O (configuration not stated)
[1]
  Ratio: 117
[11]
  bioavailability: 14%
[2]
  half-life: 7.6 h
[3]
  Vd: 0.14 L/kg
[12]
  clearance: 0.24 mL/min/kg
[4]
  Ratio IC50: 1.5
[5]
  Ratio IC50: 1.5
[6]
  Ratio IC50: 3.7
[8]
  pIC50: 7.85
[7]
  Ratio IC50: 2.1
[9]
  CC50 at 96 h: 83000 nM
[10]
  pIC50: 8.42

## COCCn1ccn2cc(C(=O)NCc3ccc(F)cc3)c(=O)c(O)c2c1=O
[1]
  Ratio: 2600
[11]
  bioavailability: 40%
[2]
  half-life: 11 h
Rattus norvegicus
  Vdss: 0.015 L/kg
[12]
  clearance: 0.02 mL/min/kg
[4]
  Ratio IC50: 1.6
[5]
  Ratio IC50: 3.7
[6]
  Ratio IC50: 17
[8]
  pIC50: 7.57
[7]
  Ratio IC50: 35
[9]
  CC50 at 96 h: > 200000 nM
[10]
  pIC50: 8.80

## COCCN1CCn2cc(C(=O)NCc3ccc(F)cc3)c(=O)c(O)c2C1=O
[1]
  Ratio: 27
[11]
  bioavailability: 41%
[2]
  half-life: 3.4 h
[3]
  Vd: 0.12 L/kg
[12]
  clearance: 0.51 mL/min/kg
[4]
  Ratio IC50: 1.5
[5]
  Ratio IC50: 1.5
[6]
  Ratio IC50: 3.1
[8]
  pIC50: 7.74
[7]
  Ratio IC50: 18
[9]
  CC50 at 96 h: 52000 nM
[10]
  pIC50: 8.23

## O=C(NCc1ccc(F)cc1)c1cn2ccn(CCN3CCOCC3)c(=O)c2c(O)c1=O
[6]
  Ratio IC50: 3
[8]
  pIC50: 7.70
[7]
  Ratio IC50: >250
[9]
  CC50 at 96 h: 36000 nM
[10]
  pIC50: 8.18

## O=C(NCc1ccc(F)cc1)c1cn2c(c(O)c1=O)C(=O)N(CCN1CCOCC1)CC2
[6]
  Ratio IC50: 1.6
[8]
  pIC50: 7.47
[9]
  CC50 at 96 h: 160000 nM
[10]
  pIC50: 7.68

## CN(C)C(=O)Cn1ccn2cc(C(=O)NCc3ccc(F)cc3)c(=O)c(O)c2c1=O
[6]
  Ratio IC50: 4.1
[8]
  pIC50: 6.84
[9]
  CC50 at 96 h: > 200000 nM
[10]
  pIC50: 7.46

## COCCN1CCCN2C(=O)c3c(O)c(=O)c(C(=O)NCc4ccc(F)cc4)cn3CC12 (racemic)
[6]
  Ratio IC50: 3.9
[8]
  pIC50: 7.69
[7]
  Ratio IC50: 5.7
[9]
  CC50 at 96 h: 9800 nM
[10]
  pIC50: 8.28

## CN1CCCCN2C(=O)c3c(O)c(=O)c(C(=O)NCc4ccc(F)cc4)cn3CC12 (racemic)
[6]
  Ratio IC50: 4.9
[8]
  pIC50: 7.50
[7]
  Ratio IC50: 4.2
[9]
  CC50 at 96 h: > 200000 nM
[10]
  pIC50: 8.19

## CC(C)CN1CCCCN2C(=O)c3c(O)c(=O)c(C(=O)NCc4ccc(F)cc4)cn3CC12 (racemic)
[6]
  Ratio IC50: 17
[8]
  pIC50: 7.04
[7]
  Ratio IC50: 3.2
[9]
  CC50 at 96 h: 13000 nM
[10]
  pIC50: 8.27

## CC(=O)N1CCCN2C(=O)c3c(O)c(=O)c(C(=O)NCc4ccc(F)cc4)cn3CC12 (racemic)
[6]
  Ratio IC50: 2
[8]
  pIC50: 7.24
[9]
  CC50 at 96 h: > 200000 nM
[10]
  pIC50: 7.54

## CS(=O)(=O)N1CCCN2C(=O)c3c(O)c(=O)c(C(=O)NCc4ccc(F)cc4)cn3CC21 (racemic)
[6]
  Ratio IC50: 2.8
[8]
  pIC50: 6.92
[9]
  CC50 at 96 h: > 220000 nM
[10]
  pIC50: 7.37

## O=C(NCc1ccc(F)cc1)c1cn2c(c(O)c1=O)C(=O)N1CCOC1C2 (racemic)
[6]
  Ratio IC50: 52
[8]
  pIC50: 6.85
[7]
  Ratio IC50: 19
[9]
  CC50 at 96 h: 72000 nM
[10]
  pIC50: 8.57

## O=C(NCc1ccc(F)cc1)c1cn2c(c(O)c1=O)C(=O)N1CCCOC1C2 (racemic)
[1]
  Ratio: 685
[2]
  half-life: 17 h
[3]
  Vd: 0.13 L/kg
[12]
  clearance: 0.1 mL/min/kg
[4]
  Ratio IC50: 1.6
[5]
  Ratio IC50: 1.6
[6]
  Ratio IC50: 7.9
[8]
  pIC50: 7.57
[7]
  Ratio IC50: 2.8
[9]
  CC50 at 96 h: 18000 nM
[10]
  pIC50: 8.47

## O=C(NCc1ccc(F)cc1)c1cn2c(c(O)c1=O)C(=O)N1CCCCOC1C2 (racemic)
[6]
  Ratio IC50: 7.6
[8]
  pIC50: 7.66
[7]
  Ratio IC50: 2.2
[9]
  CC50 at 96 h: 26000 nM
[10]
  pIC50: 8.54

## CC(C)N1CCN2C(=O)c3c(O)c(=O)c(C(=O)NCc4ccc(F)cc4)cn3CC21 (racemic)
[6]
  Ratio IC50: 3.4
[8]
  pIC50: 8.11
[7]
  Ratio IC50: 39
[9]
  CC50 at 96 h: 8000 nM
[10]
  pIC50: 8.64

## CN1CCCN2C(=O)c3c(O)c(=O)c(C(=O)NCc4ccc(F)cc4)cn3CC12 (racemic)
[6]
  Ratio IC50: 4.3
[8]
  pIC50: 7.79
[7]
  Ratio IC50: 4.7
[9]
  CC50 at 96 h: 20000 nM
[10]
  pIC50: 8.42

## CC(C)N1CCCN2C(=O)c3c(O)c(=O)c(C(=O)NCc4ccc(F)cc4)cn3CC21 (racemic)
[6]
  Ratio IC50: 4.3
[8]
  pIC50: 7.49
[7]
  Ratio IC50: 9.1
[9]
  CC50 at 96 h: 7200 nM
[10]
  pIC50: 8.12

## O=C(NCc1ccc(F)cc1)c1cn2c(c(O)c1=O)C(=O)N1CCCN(Cc3nccs3)C1C2 (racemic)
[6]
  Ratio IC50: 3.9
[8]
  pIC50: 7.89
[7]
  Ratio IC50: 4.2
[9]
  CC50 at 96 h: 2800 nM
[10]
  pIC50: 8.48

## COc1cc2c(cc1Cc1cccc(Cl)c1F)c(=O)c(C(=O)O)cn2[C@H](CO)C(C)C [ELVITEGRAVIR]
[4]
  Ratio IC50: 1.8
[5]
  Ratio IC50: 25
[7]
  Ratio IC50: >1700

— ChEMBL document CHEMBL2311388, “Carbamoyl pyridone HIV-1 integrase inhibitors. 2. Bi- and tricyclic derivatives result in superior antiviral and pharmacokinetic profiles” (J Med Chem, 2013)
